From ChEMBL document CHEMBL3045963, “Synthesis of nalidixic acid based hydrazones as novel pesticides” (2010)
≈ marks a conversion by molar mass, not a printed value.

What follows are compounds tested on Callosobruchus maculatus (assay: Insecticidal activity against adult Callosobruchus maculatus assessed as mortality at 0.1% at 27 +/-1 degC after 24 hr by contact based film residue method). Settings: not given.
Assay type: functional
Outline: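 Lab-reared adults, 2-5 days old, exposed to a dry film: 1 mL of 0.1% compound solution in dichloromethane is swirled in a 90 mm Petri plate and dried 3-5 min. Ten adults per plate are held at 27 ± 1 °C and 70% RH. Mortality is scored at 24 h, with no response to touch counted as dead. Triplicates, solvent control, malathion reference.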

SMILES | mortality [%]
CCn1cc(C(=O)N/N=C/c2cccc(Br)c2)c(=O)c2ccc(C)nc21 | 20
CCn1cc(C(=O)N/N=C/c2ccccc2[N+](=O)[O-])c(=O)c2ccc(C)nc21 | 60
CCn1cc(C(=O)N/N=C/c2cccc([N+](=O)[O-])c2)c(=O)c2ccc(C)nc21 | 10
CCn1cc(C(=O)N/N=C/c2ccc([N+](=O)[O-])cc2)c(=O)c2ccc(C)nc21 | 10
CCn1cc(C(=O)N/N=C/c2ccc(O)cc2)c(=O)c2ccc(C)nc21 | 40
CCn1cc(C(=O)N/N=C/c2cccc(OC)c2)c(=O)c2ccc(C)nc21 | 10

What follows are compounds tested on Tribolium castaneum (assay: Insecticidal activity against adult Tribolium castaneum (red flour beetle) in compound pre-treated green gram grains assessed as mortality at 20 mg/kg after 48 hr by feeding based residue method). Settings: in Vigna radiata.
Assay type: functional
Outline: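 Green gram grains are treated with compound in dichloromethane (0.6 mg in 5 mL) at 20 mg active ingredient per kg grain (0.002%). Ten adults are released onto 10 g of treated grain in a plastic box. Mortality is recorded after 48 h. Triplicate, solvent-treated control.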

SMILES | mortality at 20 mg/kg [%]
CCn1cc(C(=O)N/N=C/c2ccccc2[N+](=O)[O-])c(=O)c2ccc(C)nc21 | 20

Each compound was assayed on Macrophomina phaseolina (assay: Fungicidal activity against Rhizoctonia bataticola by poisoned food technique). Settings: read-out: ED50 (the source's name).
Assay type: functional

SMILES | EC50 [µg/mL]
CCn1cc(C(=O)N/N=C/c2cccc(Br)c2)c(=O)c2ccc(C)nc21 | 628 (≈ 1520 µM)
CCn1cc(C(=O)N/N=C/c2ccccc2[N+](=O)[O-])c(=O)c2ccc(C)nc21 | 610 (≈ 1610 µM)
CCn1cc(C(=O)N/N=C/c2cccc([N+](=O)[O-])c2)c(=O)c2ccc(C)nc21 | 272 (≈ 716 µM)
CCn1cc(C(=O)N/N=C/c2ccc([N+](=O)[O-])cc2)c(=O)c2ccc(C)nc21 | 575 (≈ 1520 µM)
CCn1cc(C(=O)N/N=C/c2ccc(O)cc2)c(=O)c2ccc(C)nc21 | 308 (≈ 878 µM)
CCn1cc(C(=O)N/N=C/c2cccc(OC)c2)c(=O)c2ccc(C)nc21 | 210 (≈ 575 µM)
CCCCC(O)(Cn1cncn1)c1ccc(Cl)cc1Cl (stereo not drawn) [HEXACONAZOLE] | 4.4 (≈ 14 µM)

These compounds were tested on Rhizoctonia solani (assay: Fungicidal activity against Rhizoctonia solani by poisoned food technique). Settings: read-out: ED50 (the source's name).
Assay type: functional

SMILES | EC50 [µg/mL]
CCn1cc(C(=O)N/N=C/c2cccc(Br)c2)c(=O)c2ccc(C)nc21 | 439 (≈ 1060 µM)
CCn1cc(C(=O)N/N=C/c2ccccc2[N+](=O)[O-])c(=O)c2ccc(C)nc21 | 329 (≈ 866 µM)
CCn1cc(C(=O)N/N=C/c2cccc([N+](=O)[O-])c2)c(=O)c2ccc(C)nc21 | 245 (≈ 645 µM)
CCn1cc(C(=O)N/N=C/c2ccc([N+](=O)[O-])cc2)c(=O)c2ccc(C)nc21 | 226 (≈ 595 µM)
CCn1cc(C(=O)N/N=C/c2ccc(O)cc2)c(=O)c2ccc(C)nc21 | 330 (≈ 943 µM)
CCn1cc(C(=O)N/N=C/c2cccc(OC)c2)c(=O)c2ccc(C)nc21 | 157 (≈ 432 µM)
CCCCC(O)(Cn1cncn1)c1ccc(Cl)cc1Cl (stereo not drawn) [HEXACONAZOLE] | 18.3 (≈ 58.2 µM)

These compounds were tested on Fusarium oxysporum (assay: Fungicidal activity against Fusarium oxysporum by poisoned food technique). Settings: read-out: ED50 (the source's name).
Assay type: functional

SMILES | EC50 [µg/mL]
CCn1cc(C(=O)N/N=C/c2cccc(Br)c2)c(=O)c2ccc(C)nc21 | 209 (≈ 506 µM)
CCn1cc(C(=O)N/N=C/c2ccccc2[N+](=O)[O-])c(=O)c2ccc(C)nc21 | 169 (≈ 445 µM)
CCn1cc(C(=O)N/N=C/c2cccc([N+](=O)[O-])c2)c(=O)c2ccc(C)nc21 | 212 (≈ 559 µM)
CCn1cc(C(=O)N/N=C/c2ccc([N+](=O)[O-])cc2)c(=O)c2ccc(C)nc21 | 125 (≈ 330 µM)
CCn1cc(C(=O)N/N=C/c2ccc(O)cc2)c(=O)c2ccc(C)nc21 | 181 (≈ 517 µM)
CCn1cc(C(=O)N/N=C/c2cccc(OC)c2)c(=O)c2ccc(C)nc21 | 63.1 (≈ 173 µM)
CCCCC(O)(Cn1cncn1)c1ccc(Cl)cc1Cl (stereo not drawn) [HEXACONAZOLE] | 20.6 (≈ 65.6 µM)

What follows are compounds tested on Spodoptera litura (assay: Insecticidal activity against third-instar larval stage of Spodoptera litura assessed as mortality at 0.1% applied topically on the ventral side of the larvae measured after 24 hr by contact method). Settings: not given.
Assay type: functional
Outline: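 Field-collected larvae are reared in the lab at 27 ± 1 °C and 70% RH. Two microliters of a 0.1% dichloromethane solution is applied to the ventral side. Ten treated larvae are kept per glass bottle and fed fresh castor leaves. Mortality is recorded at 24 h. Triplicate, solvent control.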

SMILES | mortality [%]
CCn1cc(C(=O)N/N=C/c2cccc(Br)c2)c(=O)c2ccc(C)nc21 | 10
CCn1cc(C(=O)N/N=C/c2ccccc2[N+](=O)[O-])c(=O)c2ccc(C)nc21 | 30
CCn1cc(C(=O)N/N=C/c2ccc([N+](=O)[O-])cc2)c(=O)c2ccc(C)nc21 | 10
CCn1cc(C(=O)N/N=C/c2ccc(O)cc2)c(=O)c2ccc(C)nc21 | 10

What follows are compounds tested on Alternaria porri (assay: Fungicidal activity against Alternaria porri by poisoned food technique). Settings: read-out: ED50 (the source's name).
Assay type: functional

SMILES | EC50 [µg/mL]
CCn1cc(C(=O)N/N=C/c2cccc(Br)c2)c(=O)c2ccc(C)nc21 | 125 (≈ 303 µM)
CCn1cc(C(=O)N/N=C/c2ccccc2[N+](=O)[O-])c(=O)c2ccc(C)nc21 | 71.3 (≈ 188 µM)
CCn1cc(C(=O)N/N=C/c2cccc([N+](=O)[O-])c2)c(=O)c2ccc(C)nc21 | 89 (≈ 235 µM)
CCn1cc(C(=O)N/N=C/c2ccc([N+](=O)[O-])cc2)c(=O)c2ccc(C)nc21 | 70.1 (≈ 185 µM)
CCn1cc(C(=O)N/N=C/c2ccc(O)cc2)c(=O)c2ccc(C)nc21 | 146 (≈ 416 µM)
CCn1cc(C(=O)N/N=C/c2cccc(OC)c2)c(=O)c2ccc(C)nc21 | 57.6 (≈ 158 µM)
CCCCC(O)(Cn1cncn1)c1ccc(Cl)cc1Cl (stereo not drawn) [HEXACONAZOLE] | 25.5 (≈ 81.2 µM)

Each compound was assayed on Athelia rolfsii (assay: Fungicidal activity against Athelia rolfsii by poisoned food technique). Settings: Agroathelia rolfsii; read-out: ED50 (the source's name).
Assay type: functional

SMILES | EC50 [µg/mL]
CCn1cc(C(=O)N/N=C/c2cccc(Br)c2)c(=O)c2ccc(C)nc21 | 380 (≈ 920 µM)
CCn1cc(C(=O)N/N=C/c2ccccc2[N+](=O)[O-])c(=O)c2ccc(C)nc21 | 655 (≈ 1730 µM)
CCn1cc(C(=O)N/N=C/c2cccc([N+](=O)[O-])c2)c(=O)c2ccc(C)nc21 | 287 (≈ 756 µM)
CCn1cc(C(=O)N/N=C/c2ccc([N+](=O)[O-])cc2)c(=O)c2ccc(C)nc21 | 464 (≈ 1220 µM)
CCn1cc(C(=O)N/N=C/c2ccc(O)cc2)c(=O)c2ccc(C)nc21 | 364 (≈ 1040 µM)
CCn1cc(C(=O)N/N=C/c2cccc(OC)c2)c(=O)c2ccc(C)nc21 | 242 (≈ 665 µM)
CCCCC(O)(Cn1cncn1)c1ccc(Cl)cc1Cl (stereo not drawn) [HEXACONAZOLE] | 13 (≈ 41.4 µM)

The compounds below were run on Spodoptera litura (assay: Insecticidal activity against third-instar larval stage of prestarved Spodoptera litura in castor leaf assessed as mortality at 0.1% treated for 2 secs before larval infestation measured after 24 hr by feeding method). Settings: not given.
Assay type: functional
Outline: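 Castor leaf is dipped 2 s in 0.1% compound solution, air-dried, and placed on moist filter paper in 9 cm Petri plates. Larvae starved 4 h beforehand are released singly, one per plate. Thirty replicates per treatment, solvent control. Mortality is scored after 24 h.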

SMILES | mortality [%]
CCn1cc(C(=O)N/N=C/c2cccc(Br)c2)c(=O)c2ccc(C)nc21 | 20
CCn1cc(C(=O)N/N=C/c2ccccc2[N+](=O)[O-])c(=O)c2ccc(C)nc21 | 100
CCn1cc(C(=O)N/N=C/c2cccc([N+](=O)[O-])c2)c(=O)c2ccc(C)nc21 | 80
CCn1cc(C(=O)N/N=C/c2ccc([N+](=O)[O-])cc2)c(=O)c2ccc(C)nc21 | 90
CCn1cc(C(=O)N/N=C/c2ccc(O)cc2)c(=O)c2ccc(C)nc21 | 70
CCn1cc(C(=O)N/N=C/c2cccc(OC)c2)c(=O)c2ccc(C)nc21 | 10
CC1(C)C(C=C(Cl)Cl)C1C(=O)OC(C#N)c1cccc(Oc2ccccc2)c1 (stereo not drawn) [ALPHA-CYPERMETHRIN] | 100
